Screening data deposited in PubChem BioAssay by several laboratories.
Calb FLC – C. albicans growth modulation with fluconazole | C. albicans CaCi-2 (fluconazole-resistant clinical isolate) + fluconazole, Alamar Blue growth, 48 h | growth inhibition, % (concentration not given with the values) | 0.57% of 300,000 active;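 active = growth inhibition above about 58% in most replicates, limit read from the data, passing the limit was not always enough; inconclusive = exactly half the replicates above a set limit; inactive = most replicates below a set limit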;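 also: all wells also contain fluconazole at 8 µg/ml as a sub-toxic cotreatment; 0% = median of DMSO wells and 100% = median of geldanamycin control wells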
CSC inhib – blocks cancer stem cells. 1.1% of 300,000 active. inhibition, % at 7.5 µM. cancer stem cell-like cells viability, luminescence; in the data active = inhibition above about 75%; inconclusive = no clear call, values can overlap the other calls; tested in HMLE shEcad cells
NALP3 yeast inh – NALP3 inhibition in yeast | Yeast reconstituted NLRP3/ASC/caspase-1, beta-gal luminescence, 24 h | 0.39% of 330,000 active | inhibition, % at 10 µM;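 active = inhibition of 50% or more; inactive = inhibition below 50%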;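 also: plate controls were induced DMSO wells for no effect and uninduced yeast grown without galactose for full effect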
Mdm2-MdmX inh – inhibitors of human Mdm2/MdmX interaction. O15151+Q00987. 3% of 330,000 active. SaOS-2 split-luciferase Mdm2/MdmX complementation, luminescence. inhibition, % at 8 µM;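 active = inhibition of at least 50% at 8 µM in the primary screen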
T cruzi repl – blocks replication of Trypanosoma cruzi; T. cruzi beta-gal in NIH3T3, luminescence, 90 h; inhibition, % (test concentration not listed); 1.4% of 300,000 active;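 active = mean inhibition across valid replicates above about 55%, limit read from the data; inconclusive = mean below that limit but half or more replicates reach it; inactive = mean below it, under half of replicates reach it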;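 also: signal also drops with host cell toxicity which is not excluded here; 0% = plate median of DMSO wells and 100% = zero luminescence signal; higher percent means less beta-gal luminescence so fewer parasites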
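Material: NIH/3T3 host cells with β-galactosidase reporter T. cruzi; Input: 5,000 host fibroblasts per well; Medium: DMEM, 2% fetal bovine serum; Compound: 50 nL DMSO compound solution per well; Schedule: 3 h host attachment, then at least 90 h co-culture; Detection: luminescent β-galactosidase signal after 60 min lysis.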
Beta cell apopt – blocks beta cell apoptosis | AID 435005 | protection from apoptosis, % (no concentration beside the values) | INS-1E cytokine-induced death, ATP luminescence, 48 h; percent of positive-control rescue, neutral wells zero | 0.8% of 300,000 active;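 active = Every replicate reaches about 75%, or at least half do and their mean reaches it too, limit read from the data; inconclusive = At least half of replicates reach the limit but their mean does not; inactive = Under half of replicates reach the limit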;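 also: 0% = cytokine-treated negative control wells and 100% = positive control rescue; higher means more ATP so stronger rescue from cytokine killing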
NALP3 yeast conf – NALP3 inhibition confirmation in yeast; shares compounds with NALP3 yeast inh; yeast expressing human NALP3, luminescence; inhibition, % at 10 µM; 81% of 1,300 active; AID 435006; in the data active = inhibition above about 48%
Casp1 ASC ctr – counter-screen for NALP3 inhibitors: yeast caspase-1-ASC; shares compounds with NALP3 yeast inh; 66% of 1,000 active; inhibition, % at 10 µM; yeast expressing Caspase-1-ASC, luminescence counter screen
NALP3 retest – confirmation retest of NALP3 inhibitors in yeast | shares compounds with NALP3 yeast inh | yeast expressing human NALP3, luminescence read-out | inhibition, % at 10 µM | 53% of 1,000 active
Active calls of the source: *; ? = inconclusive; nt = no result given; ! = not confirmed by another sample. Compounds with a hit are over-represented: about 5.3% of the library has one in this group of screens. Rule as the data show it, unless noted: active = inhibition above about 50%; inactive = the rest.

SMILES | Calb FLC | CSC inhib | NALP3 yeast inh | Mdm2-MdmX inh | T cruzi repl | Beta cell apopt | NALP3 yeast conf | Casp1 ASC ctr | NALP3 retest
Cc1[nH]c2ccccc2c1C(=O)/C=C/c1ccccc1 | 9 | 3 | 63* | -9 | 2 | -3 | 52* | 80* | 75*
COc1ccc(-c2nc3ccccc3[nH]2)cc1 | -17 | nt | 55* | -67 | -8 | nt | 62* | 57* | 66*
O=C(CN1CCCCC1)N/N=C/c1ccc(Cl)cc1 | -4 | -14 | 19 | 19 | -3 | -2 | nt | nt | nt
COc1cc(/C=C2/SC(=NCc3ccccc3)N(Cc3ccccc3)C2=O)ccc1O | -4 | 0 | -21 | 44 | -11 | -5 | nt | nt | nt
Cc1nn(-c2ccccc2)c(N2CCCC2)c1/C=N/NC(=O)c1cc(-c2cccs2)nc2ccccc12 | 11 | 9 | 14 | 31 | 18 | 6 | nt | nt | nt
Cc1cc(C)nc(SC2=CS(=O)(=O)c3ccccc32)n1 | -9 | 44 | 16 | 46 | 21 | -36 | nt | nt | nt
CN(C)/C=C(/C(=O)c1ccc(Cl)cc1)S(C)(=O)=O | -5 | 12 | -6 | 16 | -5 | 0 | nt | nt | nt
CC(C)(C)NC(=O)[C@]1(C)CCC[C@@]2(C)C3CC[C@@]4(C)C[C@]3(CCC21)CC4=O (stereo not given in full) | nt | -3 | 52* | -14 | nt | 7 | 42 | 44 | 42
O=S(=O)(c1ccc(Br)s1)N1CCN(c2ccc(F)cc2)CC1 | -5 | 12 | 55* | 7 | 9 | -3 | 65* | 27 | 27
Cc1ccc(C(=O)c2nocc2C(=O)c2cccs2)cc1 | -5 | -18 | 55* | 29 | 4 | -6 | 60* | 73* | 42
Cc1ccc(-c2nc(S(=O)(=O)c3ccc(C)cc3)c(N(C)C)o2)cc1 | -1 | -9 | 71* | 20 | -6 | 2 | 66* | 82* | 62*
CCN(CC)S(=O)(=O)c1ccc(C)c(NC(=S)Nc2cccc(S(=O)(=O)N3CCCCCC3)c2)c1 | 6 | -1 | -3 | 0 | 20 | 6 | nt | nt | nt
CCC(=O)N1CCN(CCN=CC2=C(O)CC(c3cccs3)CC2=O)CC1 (stereo not given) | 22 | 0 | 56* | -1 | -2 | -19 | 56* | 45 | 45
N#C/C(=N\Nc1ccccc1Cl)C(=O)c1ccccc1 | ? | 29 | 22 | 31 | 0 | nt | nt | nt | nt
O=C(CSc1ccccn1)Nc1ccc(NC(=O)CSc2ccccn2)cc1 | 0 | -17 | -4 | 17 | 12 | -2 | nt | nt | nt
COc1ccc(CN(C)C(=O)Cn2cnc3c(SC)nc(N)nc32)cc1OC | nt | nt | -6 | 26 | nt | 6 | nt | nt | nt
O=C(COc1cccc(C(F)(F)F)c1)N1CCN(c2ccccc2O)CC1 | 0 | -10 | 18 | -9 | 5 | -9 | nt | nt | nt
O=C1N2CCSC2=NC1(Nc1nccs1)C(F)(F)F (stereo not given) | 2 | nt | 16 | 2 | -5 | nt | nt | nt | nt
CN1CCc2cccc3c2[C@H]1Cc1ccc(O)c(O)c1-3 | nt | 9 | 52*! | 48 | 1 | -12 | 59* | 24 | 28
COc1ccc(N2CCN(C(CNC(=O)c3ccco3)c3cccnc3)CC2)cc1 (stereo not given) | 0 | -4 | 5 | -4 | 42 | 2 | nt | nt | nt
COc1ccc2c(=O)c(-c3cnn(-c4ccccc4)c3)c(C)oc2c1 | -18 | 14 | 62* | 8 | -7 | 5 | 66* | 59* | 68*
COc1cc(CNc2ccc(N3CCCC3)cc2)ccc1OCc1ccccc1 | nt | 8 | nt | nt | nt | 14 | nt | nt | nt
Cc1c(C)n(CCCN(C)C)c2ncnc(Nc3ccccc3)c12 | -1 | -10 | 9 | -5 | ? | 4 | nt | nt | nt
CC(NC(=O)c1ccccc1Br)c1ccc2c(c1)CCCC2 (stereo not given) | -3 | nt | 57* | 20 | -1 | 3 | 70* | 52* | 31
COC(C(=O)Nc1cccc([N+](=O)[O-])c1)c1ccccc1 (stereo not given) | ? | -6 | -20 | 8 | -12 | -4 | nt | nt | nt
SMILES | Calb FLC | CSC inhib | NALP3 yeast inh | Mdm2-MdmX inh | T cruzi repl | Beta cell apopt | NALP3 yeast conf | Casp1 ASC ctr | NALP3 retest
COc1ccc(N2CCN(CCNC(=O)c3c(C)cc(=O)oc3C)CC2)cc1 | -10 | nt | 67* | -8 | 14 | nt | 80* | 86* | 91*
O=C(CCCN1C(=O)NC2(CCCC2)C1=O)Nc1ccc(F)cc1 | nt | nt | 5 | 6 | nt | -7 | nt | nt | nt
CC(=O)c1coc2c1cc(O)c1ccccc12 | 21 | 28 | 17 | 11 | 2 | 0 | nt | nt | nt
C[C@@]12CCC3[C@@](CCC4[C@@]3(C)CCC[C@@]4(C)C(=O)NCc3ccccc3)(CC1=O)C2 (stereo not given in full) | nt | -1 | 52* | 11 | nt | -6 | 54* | 47 | 45
COc1cc(C=O)c(Br)cc1OCC(=O)NCCc1ccccc1 | 15 | -5 | -112 | -12 | 0 | 3 | -19 | nt | nt
O=C1CCCC2=C1Sc1ccccc1N2 | 9 | -14 | 7 | -12 | -21 | nt | nt | nt | nt
COC(=O)c1ccc([N+](=O)[O-])cc1N1C(=O)C2C3CCC(C3)C2C1=O (stereo not given) | 15 | -1 | 27 | -6 | -1 | 0 | nt | nt | nt
CC(C)(C)[C@@H]1C=C(C(=O)N2CCN(Cc3ccccc3)CC2)O[C@H](OCCCCO)C1 | -19 | -5 | 15 | 19 | -6 | -4 | nt | nt | nt
O=C1c2sc3nc4ccccc4n3c2C(=O)N1c1ccccc1Cl | -7 | 18 | 52* | -8 | 1 | 1 | 52* | 26 | 26
Cc1cccc2cc(CN(CCN(C)C)C(=S)NCc3ccco3)c(=O)[nH]c12 | 11 | -14 | 14 | -39 | -3 | -11 | nt | nt | nt
Cc1[nH]c2ccccc2c1C(=O)/C=C/c1ccccc1Cl | 3 | 48 | 61* | -86 | 14 | nt | 22 | nt | nt
Cc1nn(C)cc1NC(=O)c1ccc(Br)o1 | 4 | -9 | 8 | 0 | 2 | 6 | nt | nt | nt
CCCCCNC(=O)C(=O)C1C(=O)Nc2ccccc21 (stereo not given) | -1 | -14 | 52* | 30 | 2 | -5 | 71* | 43 | 51*
Cc1nnc(NC(=O)CCSCCC(=O)Nc2nnc(C)s2)s1 | 0 | -14 | 0 | 10 | 2 | -11 | nt | nt | nt
Cc1cc(C(=O)Nc2ccc(Br)cn2)sc1C | nt | nt | 59* | -182 | nt | 0 | 61* | 57* | 56*
O=C(Nc1ccc(Cl)cc1)c1cccs1 | -37 | -2 | 60* | -28 | -8 | 6 | 77* | 55* | 65*
Cc1ccc2c(c1)C(c1ccccc1)N(C(=O)c1ccccc1)CC(=O)N2 (stereo not given) | 6 | -14 | 4 | 0 | -6 | 3 | nt | nt | nt
Cc1ccc(C)c(NC(=O)c2ccc(S(=O)(=O)C(F)F)cc2)c1 | -10 | 1 | 53* | 9 | -10 | 2 | 65* | 46 | 43
CCOc1ccc2ncc(C(=O)c3ccc(OC)cc3)c(N3CCN(CC)CC3)c2c1 | -9 | -11 | 23 | -1 | 11 | 4 | nt | nt | nt
